Source: ChEMBL document CHEMBL4665630, “Synthesis and biological evaluation of anthraquinone derivatives as allosteric phosphoglycerate mutase 1 inhibitors for cancer treatment” (Eur J Med Chem, 2019)
Activity calls are given as the source filed them. The rule behind the calls is not given here.

Key:
NCI-H1299 [1] = assay: Inhibition of anaerobic glycolysis in human NCI-H1299 cells assessed as decrease in glycolytic capacity pretreated for 12 hrs in presence of glucose/2-DG and oligomycin by […] assay; assay type: functional, cell-based
Outline: (§1)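 H1299 cells, 10,000 per well, exposed to 10 or 20 µM or PBS for 12 h, then Seahorse XF96. Glycolysis stress: glucose 10 mM, oligomycin 1 µM, 2-DG 50 mM (ECAR). Mito stress: oligomycin 1 µM, FCCP 1 µM, rotenone/antimycin A 0.5 µM (OCR). Normalised to cell number; triplicates, mean ± s.d.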

[2] = target: 5'-AMP-activated protein kinase catalytic subunit alpha-2 (Homo sapiens) (UniProt P54646); assay: Activation of AMPK in human H1299 cells assessed as increase in AMPK phosphorylation at 10 to 20 uM by Western blot analysis; assay type: cell-based; settings: NCI-H1299, filed as activator, dose microM 10-20
[3] = Cmax in ICR mouse at 100 mg/kg, ip measured upto 24 hrs by LC-MS analysis; assay type: ADME, organism-based; design: route intraperitoneal, dose 100 mg/kg, time <=24; settings: in vivo
Outline: (§2)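 Male ICR mice, single intraperitoneal 100 mg/kg in 7% DMSO/7% Cremophor EL/86% PBS; heparinised blood at 0.25, 0.5, 1, 2, 4, 6, 10, 24 h; plasma extracted with methanol, quantified by HPLC against a standard curve (water/methanol with 0.1% TFA gradient); n = 3 animals per time point.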

NCI-H1299 [4] = assay: Inhibition of anaerobic glycolysis in human NCI-H1299 cells assessed as decrease in extracellular acidification rate at 10 to 20 uM pretreated for 12 hrs in presence of glucose/2-DG and oligomycin by seahorse XF96 extracellular flux analyzer assay; settings: dose microM 10-20, time 12 h
NCI-H1299 [5] = assay: Inhibition of anaerobic glycolysis in human NCI-H1299 cells assessed as decrease in glycolytic reserve pretreated for 12 hrs in presence of glucose/2-DG and oligomycin by […]; assay type: functional, cell-based; outline: as §1
[6] = AUC (0 to 24 hrs) in ICR mouse at 100 mg/kg, ip measured upto 24 hrs by LC-MS analysis; assay type: ADME, organism-based; design: route intraperitoneal, dose 100 mg/kg, time <=24; settings: in vivo; outline: as §2
[7] = Apparent oral clearance in ICR mouse at 100 mg/kg, ip measured upto 24 hrs by LC-MS analysis; assay type: ADME, organism-based; settings: in vivo; outline: as §2
[8] = Half life in ICR mouse at 100 mg/kg, ip measured upto 24 hrs by LC-MS analysis; assay type: ADME, organism-based; settings: in vivo; outline: as §2
NCI-H1299 [9] = assay: Antitumor activity against human NCI-H1299 cells xenografted in ICR mouse assessed as tumor weight at 100 mg/kg,qd ip upto 8 days relative to control; assay type: functional, organism-based; settings: nude, time day <=8, in the assay text read “nude mouse” for “ICR mouse”
Outline: (§3)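 Nude mice (male, 4–6 weeks) given 5×10^6 H1299 cells in PBS subcutaneously at both flanks; at ~200 mm³ randomised to vehicle or 100 mg/kg i.p. once daily; volume (L×W×W)×π/6, body weight tracked; terminal tumour weights, Ki67 IHC on tumours, H&E of kidney and liver; mean ± s.e.m., unpaired t-test.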

NCI-H1299 [10] = assay: Inhibition of oxidative phosphorylation in human NCI-H1299 cells assessed as decrease in oxygen consumption rate at 10 to 20 uM pretreated for 80 mins in presence of glucose/2-DG and oligomycin by seahorse XF24 extracellular flux analyzer assay; assay type: functional, cell-based; settings: dose microM 10-20, time 80.0 min
PC-9 = assay: Antiproliferative activity against human PC-9 cells assessed as reduction in cell viability measured after 72 hrs by MTT assay; assay type: functional, cell-based; settings: PC-9, 72 h
Outline: (§4)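 Cells grown in RPMI-1640 (H1299, PC9) or F-12K (A549) with 10% FBS and penicillin/streptomycin; 2000 H1299 or A549 or 1000 PC9 cells per well, attached 24 h, exposed to inhibitor 72 h; MTT 0.5 mg/mL for 4 h, absorbance at 570 nm; mean ± s.d., n=3.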

[11] = Tmax in ICR mouse at 100 mg/kg, ip measured upto 24 hrs by LC-MS analysis; assay type: ADME, organism-based; settings: in vivo; outline: as §2
[12] = target: Phosphoglycerate mutase 1 (Homo sapiens, UniProt P18669); assay: Inhibition of human recombinant PGAM1 by measuring decrease in OD by enzyme based assay
Outline: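 C-terminal His6-tagged PGAM1, Ni-NTA purified, 4.6 nM, preincubated with inhibitor in DMSO; coupled enolase/pyruvate kinase M2/LDH system in 100 mM Tris-HCl, 100 mM KCl, 5 mM MgCl2, 1 mM ADP, 0.2 mM NADH, 4 mM 3PG; NADH loss read at 340 nm. Counter-screen without PGAM1 using 4 mM 2PG. Mean ± s.d., n=3.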

NCI-H1299 [13] = assay: Antiproliferative activity against human H1299 cells assessed as reduction in cell viability measured after 72 hrs by MTT assay; assay type: functional, cell-based; settings: NCI-H1299, 72 h; outline: as §4
[14] = Apparent oral volume of distribution in ICR mouse at 100 mg/kg, ip measured upto 24 hrs by LC-MS analysis; assay type: ADME, organism-based; settings: in vivo; outline: as §2
NCI-H1299 [15] = assay: Antitumor activity against human NCI-H1299 cells xenografted in nude mouse assessed as tumor volume at 100 mg/kg,qd ip measured upto 8 days relative to control; settings: time day <=8
[16] = Toxicity in nude mouse xenografted with human NCI-H1299 cells assessed as kidney and liver histology at 100 mg/kg, ip qd upto 8 days by haematoxylin and eosin staining-based light microscopic analysis; settings: in vivo, 192 h
NCI-H1299 [17] = assay: Inhibition of anaerobic glycolysis in human NCI-H1299 cells assessed as decrease in glycolysis rate pretreated for 12 hrs in presence of glucose/2-DG and oligomycin by […]; assay type: functional, cell-based; outline: as §1
[18] = Toxicity in nude mouse xenografted with human NCI-H1299 cells assessed as body weight loss at 100 mg/kg, ip qd upto 8 days; settings: in vivo, 192 h
NCI-H1299 [19] = assay: Inhibition of oxidative phosphorylation in human NCI-H1299 cells assessed as decrease in maximal respiration at 10 to 20 uM pretreated for 12 hrs in presence of glucose/2-DG and oligomycin by […]; assay type: functional, cell-based; settings: dose microM 10-20, time 12.0 hrs; outline: as §1
[20] = […] xenografted with human NCI-H1299 cells assessed as kidney histology at 100 mg/kg, ip qd upto 8 days by haematoxylin and eosin staining-based light microscopic analysis; assay type: organism-based; settings: in vivo, 192 h, time <=8 day; outline: as §3
NCI-H1299 [21] = assay: Inhibition of oxidative phosphorylation in human NCI-H1299 cells assessed as decrease in basal respiration at 10 to 20 uM pretreated for 12 hrs in presence of glucose/2-DG and oligomycin by […] assay; assay type: functional, cell-based; settings: dose microM 10-20, time 12.0 hrs; outline: as §1
NCI-H1299 [22] = assay: Reduction in lactate production in human H1299 cells at 10 to 20 uM incubated for 24 hrs colorimetry based lactate assay; assay type: functional, cell-based; settings: dose microM 10-20
Outline: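 Cells grown overnight at 37 °C; at 50% confluence switched to phenol red-free, serum-free RPMI for 1 h at 37 °C; medium lactate measured colorimetrically with a kit, normalised to microscope cell counts.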

NCI-H1299 [23] = assay: Inhibition of glucose metabolism in human H1299 cells assessed as reduction in ATP level at 10 to 20 uM; assay type: functional, cell-based; settings: dose microM 10-20
[24] = AUC (0 to infinity) in ICR mouse at 100 mg/kg, ip measured upto 24 hrs by LC-MS analysis; assay type: ADME, organism-based; design: route intraperitoneal, dose 100 mg/kg, time <=24; settings: in vivo; outline: as §2
NCI-H1299 [25] = assay: Induction of ROS production in human H1299 cells using carboxy-H2DCFDA at 10 to 20 uM incubated for 24 hrs by FACS analysis; assay type: functional, cell-based; settings: dose microM 10-20
Outline: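 H1299 cells, 2×10^5 per well, loaded 24 h after seeding with 12.5 µM carboxy-H2DCFDA for 60 min after PBS wash; harvested and analysed by flow cytometry, excitation 490/emission 530 nm.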

A549 = assay: Antiproliferative activity against human A549 cells assessed as reduction in cell viability measured after 72 hrs by MTT assay; assay type: functional, cell-based; settings: A549, 72 h; outline: as §4
NCI-H1299 [26] = assay: Inhibition of oxidative phosphorylation in human NCI-H1299 cells assessed as decrease in spare capacity at 10 to 20 uM pretreated for 12 hrs in presence of glucose/2-DG and oligomycin by […]; assay type: functional, cell-based; settings: dose microM 10-20, time 12.0 hrs; outline: as §1

Sequence of Phosphoglycerate mutase 1 (P18669 whole entry): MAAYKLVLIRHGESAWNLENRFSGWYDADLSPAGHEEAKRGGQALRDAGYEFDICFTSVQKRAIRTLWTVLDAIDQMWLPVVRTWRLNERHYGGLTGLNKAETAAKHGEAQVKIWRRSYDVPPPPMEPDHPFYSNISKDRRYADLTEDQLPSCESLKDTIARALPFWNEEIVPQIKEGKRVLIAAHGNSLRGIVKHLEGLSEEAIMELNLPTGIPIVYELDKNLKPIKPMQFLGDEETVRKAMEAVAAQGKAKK
Sequence of 5'-AMP-activated protein kinase catalytic subunit alpha-2 (Homo sapiens) (P54646 whole entry, looked up): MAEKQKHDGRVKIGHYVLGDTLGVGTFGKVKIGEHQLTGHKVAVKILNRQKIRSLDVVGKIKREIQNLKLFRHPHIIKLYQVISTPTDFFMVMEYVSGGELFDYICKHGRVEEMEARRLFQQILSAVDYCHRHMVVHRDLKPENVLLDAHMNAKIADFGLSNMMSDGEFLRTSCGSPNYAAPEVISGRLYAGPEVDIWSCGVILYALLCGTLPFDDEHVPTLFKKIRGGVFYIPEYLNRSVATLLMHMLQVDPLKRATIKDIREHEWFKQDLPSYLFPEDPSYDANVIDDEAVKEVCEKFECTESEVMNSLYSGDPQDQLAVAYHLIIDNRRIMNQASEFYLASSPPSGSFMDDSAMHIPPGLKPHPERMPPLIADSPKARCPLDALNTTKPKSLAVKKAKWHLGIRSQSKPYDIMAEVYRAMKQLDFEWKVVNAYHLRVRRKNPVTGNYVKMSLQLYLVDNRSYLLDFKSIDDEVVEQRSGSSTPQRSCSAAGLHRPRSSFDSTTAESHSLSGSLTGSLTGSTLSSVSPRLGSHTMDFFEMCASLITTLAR

In the case of `O=C1c2ccccc2C(=O)c2c1cc(NS(=O)(=O)c1ccc(-c3ccccc3)cc1)c(O)c2O`, the inhibition (NCI-H1299 [1]) is reported as “Dose-dependent effect”, the Activity [2] is reported as “Active” and the Cmax [3] is reported as 131 µg/mL. The inhibition (NCI-H1299 [4]) was “Dose-dependent effect”, the inhibition (NCI-H1299 [5]) was “Dose-dependent effect” and the AUC(0-t) [6] was 239 µg·h/mL. For the same molecule, the CL/F [7] was 0.193 mL/min, the half-life [8] was 4.28 h and the Activity (NCI-H1299 [9]) was “Active”. For the same molecule, the inhibition (NCI-H1299 [10]) was “Active”, the IC50 (PC-9) was 4.8 µM and the Tmax [11] was 0.25 h. It also gave an IC50 [12] of 0.25 µM, an IC50 (NCI-H1299 [13]) of 6.4 µM and a Vd/F [14] of 71.64 mL. The Activity (NCI-H1299 [15]) was “Active”, the Activity [16] was “Non-Toxic” and the inhibition (NCI-H1299 [17]) was “Dose-dependent effect”. For the same molecule, the Activity [18] was “Non-Toxic”, the inhibition (NCI-H1299 [19]) was “Active” and the Activity [20] was “Non-Toxic”. For the same molecule, the inhibition (NCI-H1299 [21]) was “Active”, the Activity (NCI-H1299 [22]) was “Active” and the inhibition (NCI-H1299 [23]) was “Active”. The AUC(0-inf) [24] was 245 µg·h/mL, the Activity (NCI-H1299 [25]) was “Active” and the IC50 (A549) was 10.3 µM. For the same molecule, the inhibition (NCI-H1299 [26]) was “Active”.
